{"source": "ChEMBL document CHEMBL4196195", "about": "“( R)- N-(1-Methyl-2-hydroxyethyl)-13-( S)-methyl-arachidonamide (AMG315): A Novel Chiral Potent Endocannabinoid Ligand with Stability to Metabolizing Enzymes” (J Med Chem, 2018)", "key": {"[1]": {"target": "Cannabinoid receptor 1 (Rattus norvegicus, UniProt P20272)", "sequence (P20272 whole entry)": "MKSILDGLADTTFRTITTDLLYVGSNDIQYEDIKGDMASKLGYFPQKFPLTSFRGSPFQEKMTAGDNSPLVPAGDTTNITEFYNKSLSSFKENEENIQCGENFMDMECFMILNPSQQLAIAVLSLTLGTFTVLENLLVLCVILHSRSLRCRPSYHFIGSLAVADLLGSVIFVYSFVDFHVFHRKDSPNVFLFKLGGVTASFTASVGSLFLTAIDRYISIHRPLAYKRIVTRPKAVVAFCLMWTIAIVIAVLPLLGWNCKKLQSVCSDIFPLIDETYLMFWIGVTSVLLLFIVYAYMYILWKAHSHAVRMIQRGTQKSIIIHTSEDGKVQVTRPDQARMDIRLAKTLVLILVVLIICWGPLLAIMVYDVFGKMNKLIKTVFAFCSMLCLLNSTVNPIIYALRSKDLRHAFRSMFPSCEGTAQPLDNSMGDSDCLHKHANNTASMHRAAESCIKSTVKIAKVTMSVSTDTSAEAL", "experiment": "Agonist activity at rat CB1 receptor expressed in HEK293 cells assessed as inhibition of forskolin-induced cAMP accumulation incubated for 30 mins", "assay_type": "functional, cell-based", "settings": "read-out: EC50", "in_short": "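HEK293 cells stably expressing rCB1, harvested with nonenzymatic dissociation reagent, washed in HBSS, 1000–1500 cells/well. Test compound at various concentrations with forskolin (2 μM final) in stimulation buffer, 30 min at room temperature. cAMP read by TR-FRET (Eu-cAMP tracer plus ULight anti-cAMP, 60 min room temperature). Forskolin-stimulated cAMP set to 100%. EC50 from nonlinear regression; two independent experiments in triplicate.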"}, "[2]": {"target": "Cannabinoid receptor 1 (Rattus norvegicus) (UniProt P20272)", "sequence (P20272 whole entry)": "as above", "experiment": "Agonist activity at rat CB1 receptor expressed in HEK293 cells assessed as inhibition of forskolin-induced cAMP accumulation incubated for 30 mins relative to 500 nM CP-55,940", "assay_type": "functional, cell-based"}, "[3]": {"target": "T1, MGL (monoglyceride lipase) (Homo sapiens, UniProt Q99685)", "T1 sequence (Q99685 whole entry)": "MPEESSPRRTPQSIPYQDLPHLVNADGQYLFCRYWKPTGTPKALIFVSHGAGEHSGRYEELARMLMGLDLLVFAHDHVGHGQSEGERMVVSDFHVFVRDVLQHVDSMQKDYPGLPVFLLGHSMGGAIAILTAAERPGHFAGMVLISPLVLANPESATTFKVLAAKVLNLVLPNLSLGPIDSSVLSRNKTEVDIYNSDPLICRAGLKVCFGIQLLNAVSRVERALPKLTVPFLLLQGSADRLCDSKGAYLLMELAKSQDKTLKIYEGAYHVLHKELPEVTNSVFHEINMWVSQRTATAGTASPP", "experiment": "Stability assessed as human MGL-mediated compound hydrolysis by HPLC analysis", "assay_type": "ADME", "settings": "read-out: Stability", "in_short": "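Human MGL or ABHD6 expressed in E. coli BL21(DE3); cell lysate in 150 mM NaCl, 50 mM Tris, 1% Triton X-100, pH 8.0. Lysate (0.5 µg total protein) incubated at 37 °C with compound or 2-AG reference for 30 min. Samples at 0–30 min quenched in acetonitrile. Analysed by C18 reversed-phase HPLC with UV at 204 nm against external standards.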"}, "[4]": {"tested_on": "Mus musculus", "experiment": "Antiallodynic activity in CD1 mouse model of CFA-induced inflammatory pain assessed as increase in CFA-reduced mechanical paw withdrawal threshold at 5 mg/kg, ip measured at 10 mins post injection", "assay_type": "functional, organism-based", "in_short": "(§1)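 Adult male mice (39 ± 10 g), wild-type CD1 or CB1 KO on CD1 background, single housed. CFA:saline 1:1 (20 μL) injected intraplantar into right hind paw; 48 h allowed before dosing. Drug given ip in 5 mL/kg, vehicle group included. Electronic von Frey (90 g probe) after ≥30 min habituation, read in duplicate per paw, at baseline, 48 h post-CFA and 10, 30, 60, 120 min post-dose. Two-way mixed ANOVA with Bonferroni post hoc tests.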"}, "[5]": {"tested_on": "Mus musculus", "experiment": "Antiallodynic activity in CD1 mouse model of CFA-induced inflammatory pain assessed as increase in CFA-reduced mechanical paw withdrawal threshold at 5 mg/kg, ip measured at 60 mins post injection", "assay_type": "functional, organism-based", "in_short": "as §1"}, "[6]": {"tested_on": "Mus musculus", "experiment": "Antiallodynic activity in CB1 receptor knockout CD1 mouse model of CFA-induced inflammatory pain assessed as increase in CFA-reduced mechanical paw withdrawal threshold at 5 mg/kg, ip measured at 10 to 120 mins post injection", "assay_type": "functional, organism-based", "in_short": "as §1"}, "[7]": {"tested_on": "Mus musculus", "experiment": "Effect on mechanical paw withdrawal threshold of contralateral paw in CD1 mouse model of CFA-induced inflammatory pain at 5 mg/kg, ip measured at 10 to 120 mins post injection", "assay_type": "ADME, organism-based", "settings": "in vivo", "in_short": "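Wild-type CD1 or CB1 KO (CD1 background) adult male mice. Unilateral intraplantar CFA:saline 1:1 (20 μL) into right hind paw, 48 h before ip dosing (5 mL/kg); vehicle controls. Threshold of the uninjected contralateral paw measured by electronic von Frey (90 g probe), duplicate readings averaged, at 10, 30, 60, 120 min post-dose. Two-way mixed ANOVA.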"}}, "note": "The source made the active and inactive calls."}
{"smiles": "CCCCC/C=C\\[C@H](C)/C=C\\C/C=C\\C/C=C\\CCCC(=O)N[C@H](C)CO", "values": [{"measurement": "EC50", "setting": "[1]", "value": 0.6, "unit": "nM"}, {"measurement": "Emax", "setting": "[2]", "value": 76, "unit": "%"}, {"measurement": "half-life", "setting": "[3]", "value": 30, "unit": "min"}, {"measurement": "Activity", "setting": "[4]", "value": "Active"}, {"measurement": "Activity", "setting": "[5]", "value": "Active"}, {"measurement": "Activity", "setting": "[6]", "value": "inactive"}, {"measurement": "Activity", "setting": "[7]", "value": "Non-Toxic"}]}
